pIC50: −log10 of the molar value. “And” between values parts separate entries of the source, which are not always exact repeats. Identical values can stand only once. The source made the active and inactive calls.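 Rule for the calls: active = peak Kir2.1 potassium channel inhibition over 30% at one or more doses, plus a fitted dose response curve; inactive = no inhibition at any dose, or no curve fitted.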
These compounds were tested against Inward rectifier potassium channel 2 (Mus musculus) (UniProt P35561) (assay: Kir2.1 channel inhibition, specificity check, SAR follow-up, selectivity assay for KCNK9 inhibitor project, cell-based, FluxOR thallium flux, CRC round 4 (AID 623881)). Settings: Kir2.1-expressing cells, FluxOR thallium flux fluorescence.
Chain of Inward rectifier potassium channel 2 (Mus musculus) (P35561 whole entry, looked up): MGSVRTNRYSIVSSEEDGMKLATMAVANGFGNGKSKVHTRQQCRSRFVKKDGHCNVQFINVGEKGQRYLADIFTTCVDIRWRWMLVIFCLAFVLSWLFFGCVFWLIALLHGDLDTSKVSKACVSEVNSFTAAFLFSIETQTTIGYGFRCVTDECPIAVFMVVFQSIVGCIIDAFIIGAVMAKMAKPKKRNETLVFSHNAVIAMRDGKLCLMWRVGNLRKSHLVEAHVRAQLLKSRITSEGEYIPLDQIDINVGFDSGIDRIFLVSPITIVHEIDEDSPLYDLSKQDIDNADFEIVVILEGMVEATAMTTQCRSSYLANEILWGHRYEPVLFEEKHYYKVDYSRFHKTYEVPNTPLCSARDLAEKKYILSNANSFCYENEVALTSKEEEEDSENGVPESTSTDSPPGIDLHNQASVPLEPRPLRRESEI
Method in brief: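 test system = HEK293 cells stably expressing the Kir2.1 inward rectifier channel | reagent = Tl+/K+ stimulus (5x stock K2SO4 plus Tl2SO4) | dosing = 10 concentrations per compound | timing = 90 min dye load, 20 min compound, room temperature | technique = kinetic FluxOR thallium-dye fluorescence | read-out basis = baseline-normalized max-minus-min fluorescence, fitted for IC50 and Hill slope | repeats = ≥2 replicates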

pIC50 | SMILES
4.94 | CC(C1CC2CCC1C2)n1c(SCCc2cccc(O)c2)nnc1-c1ccco1 (stereo not given)
4.81 | CC(C1CC2CCC1C2)n1c(SCCc2ccccn2)nnc1-c1ccco1 (stereo not given)
4.73 | COc1ccc(CSc2nnc(-c3ccco3)n2C(C)C2CC3CCC2C3)cc1OC (stereo not given)
5.04 | COc1cccc(CCSc2nnc(-c3ccco3)n2C(C)C2CC3CCC2C3)c1 (stereo not given)
4.63 and 4.60 | C[C@@H]([C@@H]1CC2CC[C@H]1C2)n1c(-c2ccsc2)n[nH]c1=S
4.64 | CC(C1C[C@H]2CCC1C2)n1c(-c2ccsc2)n[nH]c1=S (stereo not given in full)

Same assay, conditions: Kir2.1-expressing cells, FluxOR thallium flux fluorescence; at 30 µM (top of the series)

SMILES | thallium flux ratio, lower = inhibition
COc1ccc(CC(=O)NCc2ccccc2-c2ccccc2C(=O)NCc2ccc(F)cc2F)cc1 | inactive
CCCC(=O)C1CCN(c2ncnc3c2CN(C(=O)c2ccc(-c4ccccc4)cc2)CC3)CC1 | inactive
CC([C@@H]1CC2CC[C@H]1C2)n1c(-c2ccsc2)n[nH]c1=S (stereo not given in full) | inactive
CC(C1CC2CCC1C2)n1c(N)nnc1-c1ccco1 (stereo not given) | inactive
C[C@H]([C@@H]1CC2CC[C@H]1C2)n1c(-c2ccco2)n[nH]c1=S | inactive
C[C@H](C1CCCCC1)n1c(-c2ccsc2)n[nH]c1=S | inactive
COc1ccc(NC(=O)CSc2nnc(-c3ccco3)n2C(C)C2CC3CCC2C3)cc1OC (stereo not given) | inactive
C[C@H]([C@@H]1CC2CC[C@H]1C2)n1c(-c2ccsc2)n[nH]c1=S | inactive
CC(C1CC2CCC1C2)n1c(-c2ccco2)nn(CCc2ccncc2)c1=S (stereo not given) | inactive
C[C@H](C1CCCCC1)n1c(-c2ccccc2F)n[nH]c1=S | inactive
C[C@@H]([C@@H]1CC2CC[C@H]1C2)n1c(-c2ccco2)n[nH]c1=S | inactive

Now from value to compound:

thallium flux ratio, lower = inhibition | SMILES
inactive | COc1ccc(C(=O)CCSc2nnc(-c3ccco3)n2C(C)C2CC3CCC2C3)cc1OC (stereo not given)
inactive | COc1cccc(-c2n[nH]c(=S)n2[C@H](C)[C@@H]2CC3CC[C@H]2C3)c1
inactive | COc1cccc(-c2n[nH]c(=S)n2[C@H](C)C2CCCCC2)c1
inactive | C[C@H]([C@@H]1CC2CC[C@H]1C2)n1c(-c2ccccc2F)n[nH]c1=S
inactive | CC(C1CC2CCC1C2)n1c(SCC(=O)N2CCN(C)CC2)nnc1-c1ccco1 (stereo not given)
inactive | CC(C1CC2CCC1C2)n1c(SCCN2CCOCC2)nnc1-c1ccco1 (stereo not given)
inactive | COc1cccc(-c2nnc(SSc3nnc(-c4cccc(OC)c4)n3C(C)C3CC4CCC3C4)n2C(C)C2CC3CCC2C3)c1 (stereo not given)
inactive | CC(C1CCN(C)CC1)n1c(-c2ccco2)n[nH]c1=S (stereo not given)

— PubChem BioAssay AID623881 (Johns Hopkins Ion Channel Center, 2012)
